Experimental data published in ChEMBL document CHEMBL2086296, “Synthesis of novel quinoline-2-one based chalcones of potential anti-tumor activity” (Eur J Med Chem, 2012).

Assays:
HCT-15 [1] = assay: (§1) Cytotoxicity against human HCT15 cells after 24 hrs by SRB assay; type: cell-based; details: hct-15, 24 h
Procedure, shortened: (§2)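 NCI 60-cell screen. Cells grown in RPMI 1640 with 5% FBS and 2 mM L-glutamine, seeded at 5,000–40,000 cells/well, preincubated 24 h at 37 °C in 5% CO2. Drug stock in DMSO, diluted in medium with gentamicin; five final concentrations, 100, 10, 1.0, 0.1 and […]. Time-zero plates were TCA-fixed. Protein read by SRB staining; GI50, TGI and LC50 taken relative to time-zero.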

RPMI-8226 = assay: Cytotoxicity against human RPMI8226 cells after 24 hrs by SRB assay; type: functional; details: RPMI-8226, 24 h
Procedure, shortened: (§3)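 NCI 60-line screen. Cells in RPMI 1640 with 5% FBS and 2 mM L-glutamine, seeded at 5,000–40,000 cells/well by doubling time, then incubated 24 h at 37 °C, 5% CO2 before dosing. Time-zero plates fixed with TCA at drug addition. DMSO stocks diluted in medium with gentamicin to five concentrations, […]. Protein read by SRB staining. GI50, TGI and LC50 derived relative to control and time-zero.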

SK-MEL-5 [2] = assay: (§4) Cytotoxicity against human SK-MEL-5 cells after 24 hrs by SRB assay; type: cell-based; details: sk-mel-5, 24 h; procedure, shortened: as §2
UACC-62 [3] = assay: (§5) Cytotoxicity against human UACC62 cells after 24 hrs by SRB assay; type: cell-based; details: uacc-62, 24 h
Procedure, shortened: (§6)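 NCI 60-cell-line screen: cells grown in RPMI 1640 with 5% FBS and 2 mM L-glutamine, seeded at 5,000–40,000 cells/well by doubling time, and preincubated 24 h at 37 °C in 5% CO2. Time-zero plates were TCA-fixed. DMSO stocks were diluted in medium with gentamicin to five concentrations (100, 10, 1.0, 0.1, […]). Protein was read by SRB, and GI50, TGI and LC50 were derived against time-zero.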

SNB-75 [4] = assay: (§7) Cytotoxicity against human SNB75 cells after 24 hrs by SRB assay; type: cell-based; details: snb-75, 24 h; procedure, shortened: as §6
NCI-H226 = assay: Cytotoxicity against human NCI-H226 cells after 24 hrs by SRB assay; type: cell-based; details: nci-h226, 24 h; procedure, shortened: as §2
CCRF-CEM = assay: Cytotoxicity against human CCRF-CEM cells after 24 hrs by SRB assay; type: functional; procedure, shortened: as §3
NCI-H23 = assay: Cytotoxicity against human NCI-H23 cells after 24 hrs by SRB assay; type: functional; details: NCI-H23, 24 h; procedure, shortened: as §3
SNB-75 [5] = assay: as §7; type: functional; details: SNB-75, 24 h
Procedure, shortened: (§8)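 NCI 60-cell screen. Cells are grown in RPMI 1640 with 5% FBS and 2 mM L-glutamine and seeded at 5,000–40,000 cells/well according to doubling time. They are preincubated 24 h at 37 °C in 5% CO2, and Tz plates are TCA-fixed at drug addition. Drug stock is in DMSO, diluted in medium with gentamicin, and tested at five concentrations (100, 10, 1.0, 0.1, […]). Protein is read by SRB staining. GI50, TGI and LC50 are derived relative to time-zero and control wells.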

LOX IMVI = assay: Cytotoxicity against human LOXIMVI cells after 24 hrs by SRB assay; type: cell-based; procedure, shortened: as §2
OVCAR-8 [6] = assay: (§9) Cytotoxicity against human OVCAR8 cells after 24 hrs by SRB assay; type: functional; details: OVCAR-8, 24 h; procedure, shortened: as §3
HT-29 = assay: Cytotoxicity against human HT-29 cells after 24 hrs by SRB assay; type: functional; details: HT-29, 24 h; procedure, shortened: as §3
RXF 393 = assay: Cytotoxicity against human RXF393 cells after 24 hrs by SRB assay; type: functional; details: RXF 393, 24 h; procedure, shortened: as §3
EKVX = assay: Cytotoxicity against human EKVX cells after 24 hrs by SRB assay; type: cell-based; procedure, shortened: as §2
CAKI-1 = assay: Cytotoxicity against human CAKI-1 cells after 24 hrs by SRB assay; type: cell-based; details: caki-1, 24 h; procedure, shortened: as §2
A549 = assay: Cytotoxicity against human A549 cells after 24 hrs by SRB assay; type: cell-based; details: a549, 24 h; procedure, shortened: as §2
NCI-H522 = assay: Cytotoxicity against human NCI-H522 cells after 24 hrs by SRB assay; type: cell-based; details: nci-h522, 24 h; procedure, shortened: as §2
MDA-MB-468 = assay: Cytotoxicity against human MDA-MB-468 cells after 24 hrs by SRB assay; type: cell-based; details: mda-mb-468, 24 h; procedure, shortened: as §2
MOLT-4 = assay: Cytotoxicity against human MOLT4 cells after 24 hrs by SRB assay; type: functional; details: MOLT-4, 24 h; procedure, shortened: as §3
KM12 = assay: Cytotoxicity against human KM12 cells after 24 hrs by SRB assay; type: functional; details: KM12, 24 h; procedure, shortened: as §3
MDA-MB-435 = assay: Cytotoxicity against human MDA-MB-435 cells after 24 hrs by SRB assay; type: cell-based; details: mda-mb-435, 24 h; procedure, shortened: as §2
SR [7] = assay: (§10) Cytotoxicity against human SR cells after 24 hrs by SRB assay; type: functional; procedure, shortened: as §8
SNB-19 = assay: Cytotoxicity against human SNB19 cells after 24 hrs by SRB assay; type: cell-based; details: snb-19, 24 h; procedure, shortened: as §6
SF-539 = assay: Cytotoxicity against human SF539 cells after 24 hrs by SRB assay; type: cell-based; details: sf-539, 24 h; procedure, shortened: as §2
DU-145 = assay: Cytotoxicity against human DU145 cells after 24 hrs by SRB assay; type: cell-based; details: du-145, 24 h; procedure, shortened: as §2
SR [8] = assay: as §10; type: cell-based; procedure, shortened: as §6
SK-OV-3 [9] = assay: (§11) Cytotoxicity against human SKOV3 cells after 24 hrs by SRB assay; type: cell-based; details: sk-ov-3, 24 h; procedure, shortened: as §6
MDA-MB-231 = assay: Cytotoxicity against human MDA-MB-231 cells after 24 hrs by SRB assay; type: functional; details: MDA-MB-231, 24 h; procedure, shortened: as §3
ACHN = assay: Cytotoxicity against human ACHN cells after 24 hrs by SRB assay; type: cell-based; procedure, shortened: as §2
OVCAR-8 [10] = assay: as §9; type: cell-based; details: ovcar-8, 24 h; procedure, shortened: as §2
UACC-62 [11] = assay: as §5; type: functional; details: UACC-62, 24 h; procedure, shortened: as §8
SN12C = assay: Cytotoxicity against human SN12C cells after 24 hrs by SRB assay; type: functional; procedure, shortened: as §3
NCI-H460 = assay: Cytotoxicity against human NCI-H460 cells after 24 hrs by SRB assay; type: functional; details: NCI-H460, 24 h; procedure, shortened: as §3
HOP-62 = assay: Cytotoxicity against human HOP62 cells after 24 hrs by SRB assay; type: functional; details: HOP-62, 24 h; procedure, shortened: as §3
SK-OV-3 [12] = assay: as §11; type: functional; details: SK-OV-3, 24 h; procedure, shortened: as §3
SK-MEL-5 [13] = assay: as §4; type: functional; details: SK-MEL-5, 24 h; procedure, shortened: as §3
NCI/ADR-RES = assay: Cytotoxicity against human NCI/ADR-RES cells after 24 hrs by SRB assay; type: functional; procedure, shortened: as §3
HCT-15 [14] = assay: as §1; type: functional; details: HCT-15, 24 h; procedure, shortened: as §3

Compound: O=C(/C=C/c1cc2ccccc2[nH]c1=O)c1ccc(Cl)cc1
- LC50 (HCT-15 [1]): > 100 µM
- GI50 (RPMI-8226): 2.23 µM
- TGI (RPMI-8226): 16.1 µM
- LC50 (SK-MEL-5 [2]): > 100 µM
- LC50 (UACC-62 [3]): > 100 µM
- LC50 (SNB-75 [4]): > 100 µM
- LC50 (NCI-H226): > 100 µM
- GI50 (CCRF-CEM): 3.5 µM
- TGI (CCRF-CEM): > 100 µM
- GI50 (NCI-H23): 5.37 µM
- TGI (NCI-H23): 93.3 µM
- GI50 (SNB-75 [5]): 6.21 µM
- TGI (SNB-75 [5]): 48.8 µM
- LC50 (LOX IMVI): > 100 µM
- GI50 (OVCAR-8 [6]): 4.93 µM
- TGI (OVCAR-8 [6]): 21.2 µM
- GI50 (HT-29): 3.84 µM
- TGI (HT-29): 22.5 µM
- GI50 (RXF 393): 4.32 µM
- TGI (RXF 393): 29.9 µM
- LC50 (EKVX): > 100 µM
- LC50 (CAKI-1): 6.8 µM
- LC50 (A549): > 100 µM
- LC50 (NCI-H522): 47.2 µM
- LC50 (MDA-MB-468): 53.2 µM
- GI50 (MOLT-4): 3.11 µM
- TGI (MOLT-4): > 100 µM
- GI50 (KM12): 3.23 µM
- TGI (KM12): 16.3 µM
- LC50 (MDA-MB-435): > 100 µM
- GI50 (SR [7]): 1.71 µM
- TGI (SR [7]): 19.1 µM
- LC50 (SNB-19): > 100 µM
- LC50 (SF-539): 74.2 µM
- LC50 (DU-145): > 100 µM
- LC50 (SR [8]): > 100 µM
- LC50 (SK-OV-3 [9]): > 100 µM
- GI50 (MDA-MB-231): 6.16 µM
- TGI (MDA-MB-231): 28.3 µM
- LC50 (ACHN): 90.6 µM
- LC50 (OVCAR-8 [10]): 88.4 µM
- GI50 (UACC-62 [11]): 5.71 µM
- TGI (UACC-62 [11]): 54.3 µM
- GI50 (SN12C): 8.16 µM
- TGI (SN12C): > 100 µM
- GI50 (NCI-H460): 3.99 µM
- TGI (NCI-H460): 18.9 µM
- GI50 (HOP-62): 7.43 µM
- TGI (HOP-62): 44.2 µM
- TGI (SK-OV-3 [12]): > 100 µM
- GI50 (SK-MEL-5 [13]): 18.9 µM
- TGI (SK-MEL-5 [13]): > 100 µM
- GI50 (NCI/ADR-RES): 4 µM
- TGI (NCI/ADR-RES): 23.6 µM
- GI50 (HCT-15 [14]): 3.18 µM
- TGI (HCT-15 [14]): 20.2 µM

Compound: O=C(/C=C/c1cc2ccccc2[nH]c1=O)c1ccc(O)cc1
- LC50 (HCT-15 [1]): > 100 µM
- GI50 (RPMI-8226): 3.2 µM
- TGI (RPMI-8226): 24.8 µM
- LC50 (SK-MEL-5 [2]): 37.3 µM
- LC50 (UACC-62 [3]): 39.6 µM
- LC50 (SNB-75 [4]): 55 µM
- LC50 (NCI-H226): 34.5 µM
- GI50 (CCRF-CEM): 2.38 µM
- TGI (CCRF-CEM): > 100 µM
- GI50 (NCI-H23): 3.18 µM
- TGI (NCI-H23): 20 µM
- GI50 (SNB-75 [5]): 9.3 µM
- TGI (SNB-75 [5]): 23 µM
- LC50 (LOX IMVI): > 100 µM
- GI50 (OVCAR-8 [6]): 3.23 µM
- TGI (OVCAR-8 [6]): 21.1 µM
- GI50 (HT-29): 3.61 µM
- TGI (HT-29): 12.1 µM
- GI50 (RXF 393): 1.65 µM
- TGI (RXF 393): 3.23 µM
- LC50 (EKVX): 55.2 µM
- LC50 (CAKI-1): > 100 µM
- LC50 (A549): 89.9 µM
- LC50 (NCI-H522): 6.36 µM
- LC50 (MDA-MB-468): 19.8 µM
- GI50 (MOLT-4): 3.04 µM
- TGI (MOLT-4): 9.91 µM
- GI50 (KM12): 1.89 µM
- TGI (KM12): 4.5 µM
- LC50 (MDA-MB-435): > 100 µM
- GI50 (SR [7]): 1.66 µM
- LC50 (SNB-19): 50.6 µM
- LC50 (SF-539): 61.674 µM
- LC50 (DU-145): 38 µM
- LC50 (SR [8]): > 100 µM
- GI50 (MDA-MB-231): 2.31 µM
- TGI (MDA-MB-231): 15 µM
- LC50 (ACHN): 34 µM
- LC50 (OVCAR-8 [10]): > 100 µM
- GI50 (UACC-62 [11]): 2.88 µM
- TGI (UACC-62 [11]): 8.73 µM
- GI50 (SN12C): 3.48 µM
- TGI (SN12C): 16 µM
- GI50 (NCI-H460): 2.39 µM
- TGI (NCI-H460): 6.87 µM
- GI50 (HOP-62): 2.62 µM
- TGI (HOP-62): 8.17 µM
- GI50 (SK-MEL-5 [13]): 3.98 µM
- TGI (SK-MEL-5 [13]): 13.3 µM
- GI50 (NCI/ADR-RES): 2.9 µM
- TGI (NCI/ADR-RES): > 100 µM
- GI50 (HCT-15 [14]): 2.71 µM
- TGI (HCT-15 [14]): 12.8 µM
